Experimental data taken from ChEMBL document CHEMBL4425160, “DABCO-catalyzed one-pot three component synthesis of dihydropyrano[3,2-c]chromene substituted quinazolines and their evaluation towards anticancer activity” (Bioorg Med Chem Lett, 2016).

Tests used:
[1] = test system: MDA-MB-231; assay: Cytotoxicity against human MDA-MB-231 cells assessed as cell growth inhibition after 48 hrs by MTT assay; type: functional, cell-based; conditions: MDA-MB-231, 48 h
Method in brief: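 Cells counted by trypan blue exclusion, seeded at 1×10^4 per well in DMEM with 10% FBS, and left 24 h. They were then exposed to a concentration series for 48 h at 37°C. Serum-free medium with MTT was added for 4 h, formazan was dissolved in DMSO, and A570 was read minus A690. IC50 was read from the 50% viability point versus DMSO+DMEM controls.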

[2] = test system: MDA-MB-231; assay: Cytotoxicity against human MDA-MB-231 cells assessed as cell growth inhibition at 50 uM after 48 hrs by MTT assay; type: functional; conditions: MDA-MB-231, 48 h, read-out: GI
Method in brief: (§1)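 MTT growth assay. 1×10^4 cells were seeded in DMEM with 10% FBS and incubated 24 h. Each compound was then applied at the stated single concentration for 48 h at 37°C, followed by MTT for 4 h. Formazan was solubilized in DMSO and absorbance read at 570 nm with 690 nm background subtraction. Inhibition is relative to control cells given DMSO+DMEM.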

[3] = test system: MDA-MB-231; assay: Cytotoxicity against human MDA-MB-231 cells assessed as cell growth inhibition at 100 uM after 48 hrs by MTT assay; type: functional; conditions: MDA-MB-231, 48 h, read-out: GI; method in brief: as §1

Row | Structure (SMILES) | IC50 [1] [µM] | inhibition of growth at 50 µM [2] [%] | inhibition of growth at 100 µM [3] [%]
1 | CCOC(=O)C1=C(N)Oc2c(c(=O)oc3cc(C)c(C)cc23)C1c1nc(OCc2ccccc2)c2ccccc2n1 (centres undefined) | > 100 | – | –
2 | CCOC(=O)C1=C(N)Oc2c(c(=O)oc3cc(OC)ccc23)C1c1nc(OCc2ccccc2)c2ccccc2n1 (centres undefined) | > 100 | – | –
3 | CCOC(=O)C1=C(N)Oc2c(c(=O)oc3c(Cl)cc(Cl)cc23)C1c1nc(OCc2ccccc2)c2ccccc2n1 (centres undefined) | > 100 | – | –
4 | CCOC(=O)C1=C(N)Oc2c(c(=O)oc3ccccc23)C1c1nc(OCc2ccccc2)c2ccccc2n1 (centres undefined) | > 100 | – | –
5 | CCOC(=O)C1=C(N)Oc2c(c(=O)oc3c(Br)cc(Cl)cc23)C1c1nc(OCc2ccccc2)c2ccccc2n1 (centres undefined) | 28.3 | 80 | > 95
6 | CCOC(=O)C1=C(N)Oc2c(c(=O)oc3ccc(F)cc23)C1c1nc(OCc2ccccc2)c2ccccc2n1 (centres undefined) | > 100 | – | –
7 | CCOC(=O)C1=C(N)Oc2c(c(=O)oc3cc(OC)c(Cl)cc23)C1c1nc(OCc2ccccc2)c2ccccc2n1 (centres undefined) | > 100 | – | –
